Measured values from ChEMBL document CHEMBL4251693, “Indolylmaleimide Derivative IM-17 Shows Cardioprotective Effects in Ischemia-Reperfusion Injury” (ACS Med Chem Lett, 2018).
The source made the active and inactive calls. The rule behind the calls is not given here. Peptide text beside a SMILES is read from it. * marks the point of attachment. Cbz = O=C(OCc1ccccc1)*

Legend:
H9c2 [1] = test: Cytotoxicity against rat H9c2 cells at 30 uM; format: cell-based; details: h9c2, 30 µM
HL-60 [2] = test: Cytoprotective activity against H2O2-induced necrosis in human HL60 cells incubated for 1 hr followed by H2O2 stimulation by LDH release assay; format: functional, cell-based; details: HL-60, 1 h
Procedure, shortened: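 Necrosis of HL-60 cells induced by H2O2 and quantified as lactate dehydrogenase release from the cytosol; IC50 derived.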

[3] = Stability in rat liver S9 fraction at 5 uM after 30 mins by HPLC method; format: ADME, subcellular; details: s9, 0.5 h
H9c2 [4] = test: Cytoprotective activity against TBHP-induced necrosis in rat H9c2 cells incubated for 4 hrs by LDH release assay; format: functional, cell-based; details: H9c2, 4 h
Procedure, shortened: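 Rat cardiomyoblast H9c2 cells treated with TBHP (300 μM) with or without test compound; necrotic cell death quantified by LDH release assay.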

HL-60 [5] = test: Cytoprotective activity against H2O2-induced necrosis in human HL60 cells assessed as increase in cell viability at 100 uM incubated for 1 hr followed by H2O2 stimulation measured after 3 hrs by Alamar blue assay; format: functional, cell-based
Procedure, shortened: (§1)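 HL-60 cells given a death inducer with or without test agent (10 μM) or Z-VAD (100 μM). Inducers were actinomycin D 1 μM for 6 h, camptothecin 1 μM for 6 h, etoposide 100 μM for 4 h, FasL 100 ng/mL for 18 h, H2O2 100 μM for 3 h, and TBHP 30 μM for 3 h. Viability read by AlamarBlue.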

Jurkat [6] = test: Cytoprotective activity against FasL-induced apoptosis in human Jurkat cells assessed as increase in cell viability at 100 uM incubated for 1 hr followed by FasL stimulation measured after 18 hrs by phase contrast microscopy; format: functional, cell-based
Procedure, shortened: (§2)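 Jurkat cells exposed to FasL (100 ng/mL, 18 h) with or without test agent (10 μM) or Z-VAD (100 μM). Viability measured by AlamarBlue and morphology by phase-contrast imaging.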

HL-60 [7] = test: Cytoprotective activity against actinomycin D-induced apoptosis in human HL60 cells assessed as increase in cell viability at 100 uM incubated for 1 hr followed by actinomycin D stimulation measured after 6 hrs by Alamar blue assay; format: functional, cell-based; procedure, shortened: as §1
HL-60 [8] = test: Cytoprotective activity against H2O2-induced apoptosis in human HL60 cells assessed as increase in cell viability at 100 uM incubated for 1 hr followed by H2O2 stimulation measured after 4 hrs by phase contrast microscopy; format: functional, cell-based
Procedure, shortened: (§3)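 HL-60 cells exposed to low-level H2O2 (30 μM, 4 h) with or without test agent (10 μM) or Z-VAD (100 μM). Viability read by AlamarBlue; morphology by phase-contrast imaging.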

HL-60 [9] = test: Cytoprotective activity against etoposide-induced apoptosis in human HL60 cells assessed as increase in cell viability at 100 uM incubated for 1 hr followed by etoposide stimulation measured after 4 hrs by Alamar blue assay; format: functional, cell-based; procedure, shortened: as §1
HL-60 [10] = test: Cytoprotective activity against TBHP-induced necrosis in human HL60 cells assessed as increase in cell viability at 100 uM incubated for 1 hr followed by TBHP stimulation measured after 3 hrs by Alamar blue assay; format: functional, cell-based
HL-60 [11] = test: Cytoprotective activity against Fas ligand-induced apoptosis in human HL60 cells assessed as increase in cell viability at 100 uM incubated for 1 hr followed by Fas ligand stimulation measured after 18 hrs by Alamar blue assay; format: functional, cell-based; procedure, shortened: as §1
Jurkat [12] = test: Cytoprotective activity against FasL-induced apoptosis in human Jurkat cells assessed as increase in cell viability at 100 uM incubated for 1 hr followed by FasL stimulation measured after 18 hrs by Alamar blue assay; format: functional, cell-based; procedure, shortened: as §2
HL-60 [13] = test: Cytoprotective activity against H2O2-induced apoptosis in human HL60 cells assessed as increase in cell viability at 100 uM incubated for 1 hr followed by H2O2 stimulation measured after 4 hrs by Alamar blue assay; format: functional, cell-based; procedure, shortened: as §3
HL-60 [14] = test: Cytoprotective activity against camptothecin-induced apoptosis in human HL60 cells assessed as increase in cell viability at 100 uM incubated for 1 hr followed by camptothecin stimulation measured after 6 hrs by Alamar blue assay; format: functional, cell-based; procedure, shortened: as §1
Heart [15] = test: Cardioprotective activity against Langendorff isolated Sprague-Dawley rat heart ischemia-reperfusion injury model assessed as suppression of creatine kinase release at 3 uM administered for 10 mins as infusion followed by 30 mins of global ischemia and 60 mins of reperfusion; format: functional, tissue-based
Procedure, shortened: (§4)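 Isolated rat hearts perfused in Langendorff mode with Krebs-Henseleit buffer. Compound (HCl salt) added to the perfusate for 10 min before no-flow global ischemia of 30 min, then 60 min reperfusion with flow restored. Left ventricular developed pressure recovery taken as heart function; creatine kinase released from myocardium taken as membrane integrity marker.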

Heart [16] = test: Cardioprotective activity against Langendorff isolated Sprague-Dawley rat heart ischemia-reperfusion injury model assessed as improvement in LVDP at 3 uM administered for 10 mins as infusion followed by 30 mins of global ischemia and 60 mins of reperfusion; format: functional, tissue-based; procedure, shortened: as §4
Heart [17] = test: Cardioprotective activity against Langendorff isolated Sprague-Dawley rat heart ischemia-reperfusion injury model assessed as improvement in LVDP at 0.3 uM administered for 10 mins as infusion followed by 30 mins of global ischemia and 60 mins of reperfusion; format: functional, tissue-based; procedure, shortened: as §4
Heart [18] = test: Cardioprotective activity against Langendorff isolated Sprague-Dawley rat heart ischemia-reperfusion injury model assessed as suppression of creatine kinase release at 0.3 uM administered for 10 mins as infusion followed by 30 mins of global ischemia and 60 mins of reperfusion; format: functional, tissue-based; procedure, shortened: as §4
Jurkat [19] = test: Cytoprotective activity against FasL-induced necroptosis in human Jurkat cells assessed as increase in cell viability at 30 uM incubated for 1 hr followed by FasL stimulation measured after 20 hrs by phase contrast microscopy; format: functional, cell-based
Procedure, shortened: (§5)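 Jurkat necroptosis induced with FasL (100 ng/mL, 20 h) together with Z-VAD (100 μM) or cycloheximide (5 μM). Test agents were run at 10 μM alongside a necroptosis inhibitor at 30 μM. Viability read by AlamarBlue; morphology examined by phase-contrast imaging.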

Jurkat [20] = test: Cytoprotective activity against FasL-induced necroptosis in human Jurkat cells assessed as increase in cell viability at 30 uM incubated for 1 hr followed by FasL stimulation measured after 20 hrs by Alamar blue assay; format: functional, cell-based; procedure, shortened: as §5
HL-60 [21] = test: Cytoprotective activity against H2O2-induced necrosis in human HL60 cells assessed as increase in cell viability at 1 to 10 uM incubated for 1 hr followed by H2O2 stimulation measured after 3 hrs by Alamar blue assay; format: functional, cell-based
Procedure, shortened: (§6)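 HL-60 cells treated with H2O2 (100 μM, 3 h) with or without various cell death inhibitors (cyclophilin D, PARP-1, necroptosis, autophagy). Viability read by AlamarBlue.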

Jurkat [22] = test: Cytoprotective activity against Z-VAD-induced necroptosis in human Jurkat cells assessed as increase in cell viability at 30 uM incubated for 1 hr followed by Z-VAD stimulation by phase contrast microscopy; format: functional, cell-based; procedure, shortened: as §5
Jurkat [23] = test: Cytoprotective activity against CHX-induced necroptosis in human Jurkat cells assessed as increase in cell viability at 30 uM incubated for 1 hr followed by CHX stimulation by Alamar blue assay; format: functional, cell-based; procedure, shortened: as §5
Jurkat [24] = test: Cytoprotective activity against CHX-induced necroptosis in human Jurkat cells assessed as increase in cell viability at 30 uM incubated for 1 hr followed by CHX stimulation by phase contrast microscopy; format: functional, cell-based; procedure, shortened: as §5
Jurkat [25] = test: Cytoprotective activity against Z-VAD-induced necroptosis in human Jurkat cells assessed as increase in cell viability at 30 uM incubated for 1 hr followed by Z-VAD stimulation by Alamar blue assay; format: functional, cell-based; procedure, shortened: as §5
HL-60 [26] = test: Cytoprotective activity against H2O2-induced necrosis in human HL60 cells assessed as increase in cell viability at 10 to 100 uM incubated for 1 hr followed by H2O2 stimulation measured after 3 hrs by Alamar blue assay; format: functional, cell-based; procedure, shortened: as §6
Rattus norvegicus [27] = test: Cardioprotective activity against Sprague-Dawley rat ischemia reperfusion-induced arrhythmia model assessed as ventricular fibrillation time at 3 mg/kg, iv administered 5 mins before ischemia (reference value: 95.3 +/- 13 sec); format: functional
Rattus norvegicus [28] = test: Toxicity in Sprague-Dawley rat ischemia reperfusion-induced arrhythmia model assessed as mortality at 1 mg/kg, iv administered 5 mins before ischemia (reference value: 60%); format: organism-based; details: in vivo
Rattus norvegicus [29] = test: Cardioprotective activity against Sprague-Dawley rat ischemia reperfusion-induced arrhythmia model assessed as ventricular fibrillation time at 1 mg/kg, iv administered 5 mins before ischemia (reference value: 95.3 +/- 13 sec); format: functional
Rattus norvegicus [30] = test: Toxicity in Sprague-Dawley rat ischemia reperfusion-induced arrhythmia model assessed as mortality at 3 mg/kg, iv administered 5 mins before ischemia (reference value: 60%); format: organism-based; details: in vivo
Rattus norvegicus [31] = test: Cardioprotective activity against Sprague-Dawley rat ischemia reperfusion-induced arrhythmia model assessed as ventricular fibrillation time at 3 mg/kg, iv administered 1 min before reperfusion (reference value: 96.3 +/- 24.1 sec); format: functional
Rattus norvegicus [32] = test: Toxicity in Sprague-Dawley rat ischemia reperfusion-induced arrhythmia model assessed as mortality at 3 mg/kg, iv administered 1 min before reperfusion (reference value: 75%); format: organism-based; details: in vivo
HL-60 [33] = test: Cytoprotective activity against H2O2-induced necrosis in human HL60 cells assessed as increase in cell viability at 1 to 5 mM incubated for 1 hr followed by H2O2 stimulation measured after 3 hrs by Alamar blue assay; format: functional, cell-based; procedure, shortened: as §6

For `CN1C(=O)C(NCCN)=C(c2cn(C)c3ccccc23)C1=O` [listing 1 of 2 here], the Activity (H9c2 [1]) was “Non-Toxic”, the IC50 (HL-60 [2]) was 1 µM and the Stability [3] was “Stable”. It also gave an IC50 (H9c2 [4]) of 4.9 µM.

Work on `CN1C(=O)C(NCCCO)=C(c2cn(C)c3ccccc23)C1=O` yielded an IC50 (HL-60 [2]) of 1.9 µM.

`CNC1=C(c2cn(C)c3ccccc23)C(=O)N(C)C1=O` gave an IC50 (HL-60 [2]) of 0.91 µM.

With `CN1C(=O)C(c2c[nH]c3ccccc23)=C(c2cn(CCCN)c3ccccc23)C1=O` the Activity (H9c2 [1]) was “Toxic” and the IC50 (H9c2 [4]) was 3 µM.

For `COC(=O)C[C@H](NC(=O)[C@H](C)NC(=O)[C@@H](NC(=O)OCc1ccccc1)C(C)C)C(=O)O` (Cbz-Val-Ala-Asp(OMe)-OH), the Activity (HL-60 [5]) was “inactive”, the Activity (Jurkat [6]) was “Active” and the Activity (HL-60 [7]) was “Active”. The Activity (HL-60 [8]) was “Active”, the Activity (HL-60 [9]) was “Active” and the Activity (HL-60 [10]) was “inactive”. The Activity (HL-60 [11]) was “Active”, the Activity (Jurkat [12]) was “Active” and the Activity (HL-60 [13]) was “Active”. For the same compound, the Activity (HL-60 [14]) was “Active”.

For `CN1C(=O)C(NCCN)=C(c2cn(C)c3ccccc23)C1=O` [listing 2 of 2 here], the Activity (Heart [15]) was “Active” and the Activity (Heart [16]) was “Active”.

In the case of `CCCNC1=C(c2cn(C)c3ccccc23)C(=O)N(C)C1=O`, the Activity (Heart [17]) is reported as “Active”, the Activity (Heart [18]) is reported as “Active” and the Activity (H9c2 [1]) is reported as “Non-Toxic”. For the same compound, the IC50 (HL-60 [2]) was 0.44 µM, the Stability [3] was “Unstable” and the IC50 (H9c2 [4]) was 4.4 µM.

For `CN1C(=O)C(Cc2c[nH]c3ccccc23)NC1=S` (configuration not stated), the Activity (Jurkat [19]) was “Active”, the Activity (Jurkat [20]) was “Active” and the Activity (HL-60 [21]) was “inactive”. For the same compound, the Activity (Jurkat [22]) was “Active”, the Activity (Jurkat [23]) was “Active” and the Activity (Jurkat [24]) was “Active”. For the same compound, the Activity (Jurkat [25]) was “Active”.

In the case of `O=C1NCCc2c(OCCCCN3CCCCC3)cccc21`, the Activity (HL-60 [26]) is reported as “inactive”.

For `CN1C(=O)C(NCCCCN)=C(c2cn(C)c3ccccc23)C1=O`, the IC50 (HL-60 [2]) was 1.3 µM.

Compound `CCCCNC1=C(c2cn(C)c3ccccc23)C(=O)N(C)C1=O` has an IC50 (HL-60 [2]) of 0.42 µM.

For `CN1C(=O)C(NCCCCO)=C(c2cn(C)c3ccccc23)C1=O`, the IC50 (HL-60 [2]) was 1.1 µM.

In the case of `CN1C(=O)C(NCCN)=C(c2cn(C)c3ccccc23)C1=O.Cl`, the Time (Rattus norvegicus [27]) is reported as 0 s, the mortality (Rattus norvegicus [28]) is reported as 20% and the Time (Rattus norvegicus [29]) is reported as 38.2 s. For the same compound, the mortality (Rattus norvegicus [30]) was 0%, the Time (Rattus norvegicus [31]) was 57 s and the mortality (Rattus norvegicus [32]) was 20%.

Work on `CCCCCCNC1=C(c2cn(C)c3ccccc23)C(=O)N(C)C1=O` yielded an IC50 (HL-60 [2]) of 0.38 µM.

Compound `CN1C(=O)C(NCCO)=C(c2cn(C)c3ccccc23)C1=O` has an IC50 (HL-60 [2]) of 1.3 µM.

In the case of `Cn1cnc(N)c2ncnc1-2`, the Activity (HL-60 [33]) is reported as “inactive”.

`CN1C(=O)C(NCCCN)=C(c2cn(C)c3ccccc23)C1=O` showed an IC50 (HL-60 [2]) of 1.3 µM.
